# Screening results from PubChem.
# A selection: hits, their analogues and other compounds. The true share with any hit is near 10%.
# Diaph act CS = compounds boosting diaphorase resazurin reduction – biochemical, uHTS, resorufin fluorescence, counter-screen for diaphorase-coupled primary assays, primary screen. Diaphorase/resazurin coupled assay, 16 min; hits give high values; 1 = vehicle wells, 0 = NADH-free wells. activation factor at 20 µM. actives 0.005% (n = 190,000). AID 1229, 2008;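 active = diaphorase activity raised at least twofold by the compound at 20 µM; inactive = activation factor below 2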
#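 Material: Clostridium kluyveri diaphorase, purified enzyme; Quantity: enzyme 0.07 U/mL final; Medium: HEPES pH 7.4 buffer with MgCl2 and Tween 20; Dosing: single compound dose of 20 µM, 1% DMSO final; Schedule: 16 min reaction at room temperature; Measured by: red resorufin fluorescence at 544/590 nm excitation/emission.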
# PMI act satM6P = human PMI activators, high substrate, primary screen, biochemical, fluorescence intensity, near-saturating mannose 6-phosphate; Mannose-6-phosphate isomerase (Homo sapiens), P34949; coupled PMI enzyme assay, resazurin fluorescence, 20 min; hits give high values; 1 = untreated enzyme, 0 = substrate-free blank; activation factor at 20 µM; actives 0.34% (n = 190,000); AID 1216, 2008;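 active = activation factor of 2 or more at 20 µM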
# Target sequence (P34949 whole entry, looked up): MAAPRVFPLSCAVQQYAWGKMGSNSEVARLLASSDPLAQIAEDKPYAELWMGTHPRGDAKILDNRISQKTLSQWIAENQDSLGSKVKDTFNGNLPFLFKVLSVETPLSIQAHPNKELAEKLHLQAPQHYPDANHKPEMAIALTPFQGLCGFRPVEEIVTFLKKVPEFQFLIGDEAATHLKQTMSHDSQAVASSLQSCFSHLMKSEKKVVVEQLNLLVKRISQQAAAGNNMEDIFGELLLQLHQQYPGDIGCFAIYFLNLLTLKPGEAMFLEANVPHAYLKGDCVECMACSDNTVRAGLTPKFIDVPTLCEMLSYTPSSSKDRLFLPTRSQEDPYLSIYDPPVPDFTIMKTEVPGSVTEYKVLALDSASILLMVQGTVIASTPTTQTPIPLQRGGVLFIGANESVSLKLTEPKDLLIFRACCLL
#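 Test system: human PMI in coupled enzyme assay; Input: PMI at 15 ng/mL final; Medium: HEPES buffer, pH 7.4; Schedule: 20 min incubation at room temperature; Technique: resorufin fluorescence at Ex 544/Em 590 nm; Compound: 20 µM single dose; Probe or stimulus: Near-saturating mannose-6-phosphate, 1.0 mM.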
# WT yeast gro inh = growth inhibition of WT strain, primary screen, mitochondrial fusion inhibitor project, WT and mutant strains, chemical genetic; inhibition, % at 10 µM; actives 2.1% (n = 190,000); mitochondrial fusion phenotypic screen; AID 1362, 2008; in the data active = inhibition above about 58%; tested in S. cerevisiae
# L major viab = Leishmania major promastigote growth inhibition, primary screen | AID 1063, 2008 | Leishmania major promastigotes, resazurin fluorescence viability | actives 9% (n = 200,000) | inhibition, % at 10 µM; in the data active = inhibition above about 50%;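 also: promastigotes grown with compound for 44 hours at 28 °C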
# PMI act = activators of human PMI, primary screen, biochemical, fluorescence intensity, near-Km mannose 6-phosphate; activation factor at 20 µM; actives 0.005% (n = 190,000); purified human PMI, coupled resazurin fluorescence, 20 min; hits give high values; 1 = vehicle control, 0 substrate-free wells; Mannose-6-phosphate isomerase (Homo sapiens), P34949;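 active = activation factor of 2 or more at 20 µM, relative to plate controls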
# Numbers stand for hits; i = inactive; nt = no result given.
SMILES,Diaph act CS,PMI act satM6P,WT yeast gro inh,L major viab,PMI act
COc1ccc(N2C(=O)CN=C2Nc2nc(C)cc(C)n2)cc1,i,i,i,i,i
Cc1ccc(CNC(=O)c2ccc(Cn3nc(C)c(Cl)c3C)o2)cc1,i,i,99.7,i,i
CC1(C)C(=O)OC(c2cccn2-c2cccc([N+](=O)[O-])c2)C2(CCCCC2)C1=O (stereo not given),i,i,77.8,i,i
Cc1ccc(NC(=O)CSc2ncnc3ccccc23)cc1S(=O)(=O)N1CCCCCC1,i,i,i,i,i
N#Cc1c(SCC(N)=O)nc2c(c1-c1ccc(OCc3ccccc3)cc1)CCCC2,nt,nt,nt,i,nt
CCOC(=O)c1nn(-c2ccccc2)c2nnc(Cc3ccccc3)c(=O)n12,i,i,i,i,i
CC(C)(C)NCC(O)Cn1cc(C=O)c2ccccc21 (stereo not given),i,i,i,i,i
FC(F)Sc1ccc(NC(=S)NC(c2ccccc2)c2ccccc2)cc1,i,i,85,56,i
Cc1cccc(CSC(Nc2ccc(F)cc2)=C(C#N)C#N)c1,i,i,80,i,i
N#Cc1c(-c2ccco2)cc(-c2cccnc2)nc1N,i,i,i,i,i
O=S(=O)(NCC(c1cccnc1)N1CCN(c2ccc(F)cc2)CC1)c1ccc(F)cc1 (stereo not given),i,i,i,91,i
CN(C)c1ccnc(NCc2ccccc2)c1C#N,i,i,i,i,i
CNC(=O)c1ccc(-c2ccc(F)cc2)s1,i,i,i,i,i
O=c1cc(N2CCCCC2)c(-c2ccccc2)nn1Cc1c(Cl)cccc1Cl,i,i,89,i,i
Cc1ccc(S(=O)(=O)N2CCC(CN3C(=O)c4cccc5cccc(c45)C3=O)CC2)cc1,i,i,i,95.5,i
CCCc1n(CC)c2ccccc2[n+]1CC(O)COC1CCCCC1 (stereo not given),i,i,i,97,i
COc1ccc(C(=O)NCC(c2cccnc2)N2CCN(c3ccccc3OC)CC2)cc1OC (stereo not given),i,i,i,74.0,i
O=C(/C=C\c1ccccc1)Oc1cccc2cccnc12,i,i,i,98,i
CCSc1nc2ccccc2c(=O)n1Cc1ccc(F)cc1,i,i,i,i,i
CN(C)c1ccc(N=C/C=C2\N(C)c3ccccc3C2(C)C)cc1,i,i,i,101,i
O=C(COC(=O)c1ccc(CSc2ccc(Cl)cc2)cc1)Nc1ccccc1,i,i,i,i,i
C#Cc1ccc([C@@H]2C=C(C(=O)OCC=C)O[C@H](OCCCCO)C2)cc1,i,i,i,i,i
CCSc1nnc(NC(=O)CCCOc2ccc(C)cc2)s1,i,i,i,i,i
Cc1cc2cc(CN(CCN(C)C)C(=S)NCc3ccco3)c(=O)[nH]c2cc1C,i,i,i,i,i
Cc1cccc(C)c1NC(=S)Nc1ccc(Cl)c(Cl)c1,i,i,80,55,i
SMILES,Diaph act CS,PMI act satM6P,WT yeast gro inh,L major viab,PMI act
Cc1ccc(-n2cc(CN3CCC(O)(c4ccccn4)CC3)c(-c3ccc(F)cc3)n2)cc1,i,i,i,72.6,i
COc1ccc(N2CCc3c(C)nc4c(OC)cccc4c32)cc1,i,i,i,100,i
CCOC(=O)c1cc(-c2ccccc2)sc1NC(=O)c1cc(OC)c(OC)c(OC)c1,i,i,i,i,i
COc1cc(CNC2CCCCCCC2)cc(Br)c1OCC#N,i,i,i,75,i
N#Cc1c(-c2ccccc2F)cc(-c2cccnc2)nc1N,i,i,i,71.3,i
c1ccc(CN2CCN(c3nc(NCc4ccco4)c4ccccc4n3)CC2)cc1,i,i,i,100,i
O=C(c1ccco1)N1CCN(Cc2nc(Cc3ccccc3)no2)CC1,i,i,i,i,i
CCCCCc1ccc(OCCCC[n+]2ccccc2)c(CCCCC)c1,i,i,86.0,100.5,i
CC(Oc1cccc(F)c1)c1ccnc2nc(/N=C/N(C)C)nn12 (stereo not given),i,i,i,i,i
COc1ccc2nc(NC(=O)CSc3nnnn3C)sc2c1,i,i,i,i,i
O=S(=O)(NCC(c1cccnc1)N1CCN(Cc2ccccc2)CC1)c1ccccc1 (stereo not given),i,i,i,83,i
Cc1ccc2cc(C(c3nnnn3C3CCCC3)N(Cc3ccccc3)Cc3ccco3)c(=O)[nH]c2c1 (stereo not given),i,i,i,79.7,i
O=[N+]([O-])c1cccc(-c2nc(-c3ccccc3)c(-c3cccs3)[nH]2)c1,i,i,i,i,i
CCNC(=S)N/N=C/c1cc(C)n(-c2ccc(Cl)cc2)c1C,i,i,73.4,i,i
CN1CCC(N(C)CC(=O)Nc2cccc(Oc3ccccc3)c2)CC1,i,i,i,96.2,i
COc1ccc(CN(C(=O)/C=C/C(=O)c2ccc(OC)cc2O)C(C(=O)NC2CCCCC2)c2ccncc2)cc1 (stereo not given),i,i,i,78,i
N#Cc1c(-c2ccccc2Cl)cc(-c2ccccc2)[nH]c1=S,i,2.5,i,i,i
O=C(NCc1ccc(F)cc1)c1ccccc1OCc1ccccc1,i,i,i,79,i
CCOC(=O)N1CCN(Cc2ccc(O)c3ncccc23)CC1,i,i,i,i,i
O=C(CN1C(=O)c2ccccc2C1=O)Nc1ccc(S(=O)(=O)N2CCOCC2)cc1,i,i,i,i,i
COc1cnc(-c2ccccn2)nc1Oc1cccc(Cl)c1,i,i,i,100,i
Cc1ccc(S(=O)(=O)NC(C(=O)Oc2cc3oc(=O)cc(C)c3cc2Cl)C(C)C)cc1 (stereo not given),i,i,i,i,i
COc1cc(/C=C/c2c([N+](=O)[O-])c(=O)n(C)c(=O)n2C)cc(OC)c1OC,i,i,i,79.3,i
CCN(CC)c1ccc(NC(=O)c2cccc(C)c2)cc1S(=O)(=O)Nc1ccccc1OC,i,i,i,97,i
Cc1ccccc1NC(=O)Cn1c([N+](=O)[O-])cnc1C,i,i,i,i,i
CC1(c2ccccc2)CC(C)(C)N2C(=O)Cc3cccc1c32 (stereo not given),i,i,i,i,i
O=C(Nc1cccc(Cl)c1)N1CCN(C/C=C/c2ccccc2)CC1,i,i,i,i,i
